HSF1 inh = HSF1 inhibitors in luciferase reporter cells, primary screen, cell-based, NIH3T3, luminescence. NIH3T3-HGL HSE-luciferase, MG132-induced, luminescence 8 h; stronger effect = lower value. actives 0.77% (n = 300,000). AID 2098, 2009. activity change, negative = inhibition, % at 7.5 µM (by protocol);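 active means more than half of replicate wells show activity change below -50%, luminescence cut by over half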;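 further: luciferase reports HSF-1 transcriptional activity via heat shock element; 0% = median of DMSO wells and -100% = zero luminescence signal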
HCV core dimer = inhibitors of HCV core protein dimerization, primary screen, biochemical, TR-FRET, high-throughput; AID 1899, 2009; TR-FRET GST/Flag-core106 dimerization, 1536-well; inhibition, % at 5 µM; actives 0.33% (n = 300,000);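 active means inhibition above the mean of all tested compounds plus 3 SD, set per screening campaign, cut at about 45% in these data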
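System – GST-tagged and Flag-tagged HCV core protein residues 1-106 · Repeats – one well for each compound · Technique – TR-FRET 671 and 617 nm emission · Doses – one concentration, 5 µM, in 0.5% DMSO · Times – 4 h, 22.5 °C incubation · Also added – Eu donor and XL665 acceptor anti-tag antibodies · Measure – percent inhibition of core106 dimerization signal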
HSP90 inh = HSP90 inhibitors, primary screen, cell lysate, luminescence; Heat shock protein HSP 90 (rabbit reticulocyte lysate; luciferase refolding); Rabbit reticulocyte lysate, luciferase refolding luminescence, 3 h; inhibition, % at 5.6 µM; actives 0.91% (n = 290,000);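 active means inhibition above the screen-wide mean plus 3 SD, computed separately per campaign, cut at about 16% in these data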;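 further: 0% = DMSO wells and 100% = 60 µM geldanamycin wells; inhibitors lower the luminescence because luciferase stays unfolded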
FID counter = compounds displacing fluorescent DNA intercalator, primary screen, artefact control for HCV NS3 helicase inhibitor project, biochemical, FID fluorescence; DNA fluorescent intercalator displacement; inhibition, % at 7.9 µM; AID 1845, 2009; actives 0.17% (n = 290,000); in the data active means inhibition above about 37%;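 further: 0% = vehicle and 100% = reference compound; higher means more ethidium bromide displaced from hairpin DNA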
NS3 helicase inh = inhibitors of HCV NS3 helicase, primary screen, biochemical, Cy5 molecular beacon fluorescence | Hepatitis C virus NS3 helicase | inhibition, % at 10.9 µM | NS3 helicase DNA unwinding | actives 0.56% (n = 290,000) | AID 1800, 2009;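 active means inhibition above the mean of all tested compounds plus 3 SD, set per campaign, cut at about 35% in these data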;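 further: 0% = DMSO wells and 100% = thioflavine S control wells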
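Assay system: hepatitis C virus NS3 helicase domain fragment enzyme. Also added: annealed dual-labelled DNA beacon duplex, ATP-started. Timing: 1 h reaction at 25 °C, ATP-initiated. Technique: Cy5 fluorescence at 0 and 60 min, beacon hairpin quenching. Evaluation: % inhibition of unwinding. Replication: one well per compound.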
HSF-1 act = HSF-1 activators, primary screen, NIH3T3-HGL cells, MG132 stress, luminescence, single point; NIH3T3-HGL HSF-1 luciferase reporter, 8 h; 100% = twice DMSO control signal; activation, % at 9 µM; actives 1.7% (n = 300,000);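 active means mean replicate activation of at least 50% with a set share of replicates each reaching 50%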;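 further: 0% = median of the neutral control wells and 100% = twice that signal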
The depositor's hits bear a star; x = not tested or not shown; ! = not active in a repeat. In the library only some 3.9% were active in any assay of this set; here they are far more common.

SMILES | HSF1 inh | HCV core dimer | HSP90 inh | FID counter | NS3 helicase inh | HSF-1 act
Brc1ccc2ncnc(NCc3ccco3)c2c1 | -26 | 9 | 4 | 1 | 3 | -19
O=C(NC(Cc1ccccc1)C(=O)OCC(=O)N1CCc2ccccc21)c1ccco1 (centres undefined) | -3 | 4 | 1 | -31 | 5 | 2
Cn1c(SCc2ccccc2)nnc1-c1ccc2nonc2c1 | 3 | -3 | 0 | -1 | -4 | 44
O=C(O)Cn1c(SCCOc2ccc(Cl)cc2)nc2ccccc21 | 27 | x | 1 | -33 | 15 | 63*
CCn1c(SC)nnc1C1CCCN(CC(=O)Nc2ccccc2N2CCOCC2)C1 (centres undefined) | 15 | -5 | -3 | -31 | 4 | 67*
O=c1[nH]c(CSc2nc3ccccc3s2)nc2ccccc12 | 39 | 0 | -1 | -14 | -11 | 45
Cc1ccc(NC(=O)CN(C)S(=O)(=O)c2ccc3[nH]c(=O)oc3c2)c(C)c1 | -4 | -8 | 4 | -13 | 0 | -9
C/C(CC(=O)Nc1ccc(N(C)C)cc1)=N\NC(=O)c1ccc(Cl)cc1 | 33 | -15 | -3 | -21 | 17 | 83*
CCC(C)Sc1nc2c(c(=O)[nH]1)C(c1cccs1)C1=C(CCCC1=O)N2 (centres undefined) | -3 | 57* | 4 | -20 | 21 | -1
CC(C)(C)OC(=O)N1CCC(Cc2cc(-c3ccc(Cl)cc3)no2)(C(=O)O)CC1 | -7 | 7 | 0 | -30 | 10 | -4
CCN(CC)CCNC(=O)c1ccc(NC(=O)c2ccc(C(=O)c3ccccc3)cc2)cc1 | -4 | -11 | x | x | x | 0
CCN(CC)CCOc1ccc(/C(=C(/Cl)c2ccccc2)c2ccccc2)cc1 | 18 | -16 | -5 | 18 | -78 | 67*!
CCC(=O)N1CCN(c2nc3ccc(Br)cc3s2)CC1 | 13 | -1 | -3 | -27 | -5 | 11
Cc1ccc2nc3c(cc(C(=O)NCCN4CCOCC4)c(=N)n3CCCN3CCOCC3)c(=O)n2c1 | -3 | -4 | 0 | 79* | 20 | 14
COc1ccccc1NC(=O)OC(C)c1ccc(Cl)cc1 (centres undefined) | 1 | -17 | 3 | -22 | 11 | 0
Cc1ccc(C)c(N2CCN(C(=O)c3ccc(Cn4c(=S)[nH]c5ccc(N6CCOCC6)cc5c4=O)cc3)CC2)c1 | 9 | 48* | -3 | -15 | 9 | 7
COc1ccc(N(CC(=O)N/N=C/c2cccnc2)S(=O)(=O)c2ccc(C)cc2)cc1OC | -11 | x | -4 | -43 | 0 | -4
NCCCCCc1nnc(SCC(=O)c2ccc(Cl)cc2)o1 | 30 | 0 | 1 | 18 | -93 | 58*
c1ccc2c(c1)nnn1c3ccccc3nc21 | 29 | 0 | 11 | 1 | -8 | 62*
O=C(N/N=C/c1cc(Br)cs1)c1ccc2c(c1)OCCO2 | 22 | 0 | 0 | -13 | -5 | 57*
COc1ccccc1NC1=C(Cl)C(=O)N(C2CCCCC2)C1=O | -85* | 5 | 2 | -6 | -1 | -87
COc1ccc(C(=O)NCc2nnc(SCC(=O)N3CCC(C)CC3)o2)cc1OC | -67* | 2 | -2 | -15 | 1 | -74

Source: PubChem BioAssay
